Results as given in paper PMC3873233 (Diabetes, Metabolic Syndrome and Obesity: Targets and …, 2013).

How the values were obtained:
[1] = test system: DIO male Golden Syrian hamsters; assay: Oral glucose tolerance test in DIO hamsters; type: in vivo, hamster; conditions: TRC210258 6 mg/kg intraperitoneal, sitagliptin 3 mg/kg oral
Outline: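 Hamsters made obese on 45% kcal-fat diet for 8±2 weeks. Double-dummy dosing: i.p. vehicle 0.9% Na-CMC + 0.1% Tween-80 in PBS pH 7.4, oral vehicle 0.5% Tween-80 + 0.5% Na-CMC in water. Oral glucose tolerance test done during treatment. Retro-orbital sampling under mild anaesthesia into K-EDTA. Plasma glucose by autoanalyzer; insulin by hamster-specific ELISA.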

[2] = target: T1, human TGR5 receptor (Homo sapiens, UniProt Q8TDU6); type: cell-based
T1 sequence (Q8TDU6 1-330): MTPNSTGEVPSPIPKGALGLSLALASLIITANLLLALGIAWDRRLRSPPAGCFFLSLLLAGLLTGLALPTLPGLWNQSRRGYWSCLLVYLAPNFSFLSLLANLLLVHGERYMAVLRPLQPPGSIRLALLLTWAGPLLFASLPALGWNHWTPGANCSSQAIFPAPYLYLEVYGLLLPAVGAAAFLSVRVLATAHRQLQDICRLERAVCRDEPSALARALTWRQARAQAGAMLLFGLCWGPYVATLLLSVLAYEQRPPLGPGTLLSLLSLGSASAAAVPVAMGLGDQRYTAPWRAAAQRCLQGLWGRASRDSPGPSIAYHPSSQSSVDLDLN

[3] = test system: NCI-H716 human enteroendocrine cell line; assay: TGR5-mediated GLP1 secretion; type: cell-based; conditions: NCI-H716 cells, 1 hour, in presence of 0.05% sitagliptin; versus vehicle
Outline: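 NCI-H716 human enteroendocrine cells exposed 1 h to vehicle, test compound or lithocholic acid (positive control), with 0.05% DPP-4 inhibitor sitagliptin present. Active GLP1 in culture supernatant measured by ELISA, expressed in pM. Two experiments, each in duplicate, averaged.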

[4] = test system: high-fat DIO C57bl/6J mice; assay: Glycemic control; type: in vivo, mouse; conditions: 4 weeks of treatment, 9 mg/kg oral once daily
Outline: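 DIO C57bl/6J males on 45% kcal-fat diet for 8±2 weeks before study, diet continued. Oral dosing once daily for 4 weeks in 0.5% w/v Tween-80 + 0.5% w/v Na-CMC in water. OGTT: 6 h fast, dose, 0-min sample 15 min later, glucose 2 g/kg, tail-snip samples at 15–120 min. K-EDTA plasma; glucose by autoanalyzer, fasting insulin by rat/mouse ELISA.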

[5] = test system: DIO male Golden Syrian hamsters; assay: Plasma lipid parameters in high fat-fed DIO hamsters, experiment C; type: in vivo, hamster; conditions: end of treatment week 5, 6 mg/kg intraperitoneal
[6] = test system: DIO male Golden Syrian hamsters; assay: Oral fat tolerance test; type: in vivo, hamster; conditions: week 4, 6 mg/kg intraperitoneal
Outline: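 Male Golden Syrian hamsters fed 45% kcal-fat diet for 8±2 weeks. Test compound given i.p. in 0.9% Na-CMC + 0.1% Tween-80 in PBS pH 7.4, with oral vehicle dummy. At end of week 4: 6 h fast, pre-load sample, oral olive oil 5 mL/kg, samples at 60–240 min. Retro-orbital bleeds under mild anaesthesia; K-EDTA plasma triglyceride by autoanalyzer.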

[7] = Pharmacokinetics in DIO mice; type: in vivo, mouse
[8] = Pharmacokinetics in DIO hamsters; type: in vivo, hamster
[9] = DIO mice, 9 mg/kg orally, mean ± standard deviation
[10] = DIO hamsters, 6 mg/kg intraperitoneally, mean ± standard deviation

Structure (SMILES) | AUC(0–120 min) for insulin in oral glucose tolerance test [1] | EC50 [2] [nM] | GLP1 secretion [3] | Homeostasis Model of Assessment-Insulin Resistance (HOMA-IR) [4] | improvement (reduction) in LDL cholesterol vs vehicle control [5] [%] | improvement (reduction) in non-HDL cholesterol vs vehicle control [5] [%] | improvement (reduction) in total cholesterol vs vehicle control [5] [%] | improvement (reduction) in triglycerides vs vehicle control [5] [%] | time taken to reach peak plasma triglyceride levels after oral fat loading [6] [min] | Cmax ([7]; C57bl/6J, mouse, plasma, po, 9 mg/kg) [ng/mL] | AUClast [7, 9] [ng·h/mL] | Tmax [7, 9] [h] | AUClast [8, 10] [ng·h/mL] | Tmax [8, 10] [h] | Cmax ([8]; Golden Syrian, hamster, plasma, ip, 6 mg/kg) [ng/mL] | oral bioavailability in hamsters compared with mice ([8]; hamster, oral)
N[C@@H](CC(=O)N1CCn2c(nnc2C(F)(F)F)C1)Cc1cc(F)c(F)cc1F [sitagliptin, reference compound] | higher |  |  |  |  |  |  |  |  |  |  |  |  |  |  | 
CN(C(=O)c1c(Oc2ccc(F)cc2)nc2ncccn12)c1ccc(Cl)cc1 [TRC210258, N-(4-chlorophenyl)-2-(4-fluorophenoxy)-N-methylimidazo [1,2-a] pyrimidine-3-carboxamide] | higher | 221 | significant induction of GLP1 secretion | trend toward amelioration | 26.2 | 32 | 25.4 | 28.3 | 120 | 59.4 ± 22.2 | 525.7 ± 127.0 | 2.25 ± 1.25 | 726.2 ± 223.8 | 1.5 ± 0.71 | 78.7 ± 31.8 | lower oral bioavailability
